From PubChem BioAssay
MsrA inhibitor: inhibits bovine methionine sulfoxide reductase A. purified bovine MsrA, absorbance read-out. 0.75% of 360,000 active. inhibition, % at 15.5 µM. AID 651718;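 further: 0% = vehicle wells with enzyme and 100% = reference inhibitor wells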
MT1-MMP act inh: blocks activation of human MT1-MMP. GFP/RFP ratio change, % at 20 µM. HT1080 RFP-PRO-GFP cells, GFP/RFP ratio fluorescence, overnight; percent of plate control window, DMSO zero. AID 651647. 0.061% of 360,000 active. P50281;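 active means GFP/RFP ratio change of at least 30% with cell ATP level not reduced by more than half and red fluorescence within 50% of control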
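Assay system: HT1080 RFP-PRO-GFP cells. Benchmarks: DMSO vehicle wells and RFP-L50D-GFP reporter cell wells. Times: overnight cell settling, then overnight compound exposure, 37 °C, 5% CO2. Compound: 20 µM single dose, 1% DMSO. Read-out basis: GFP/RFP fluorescence ratio.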
SKN-1 block: C. elegans SKN-1 inhibition | C. elegans VP596 Pgst-4::GFP/RFP ratio, acrylamide-induced, 24 h | inhibition, % at 21.8 µM | 0.49% of 360,000 active;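 active means interference check ratio from 0.5 to 1.5 plus GFP to RFP signal ratio inhibition reaching or exceeding a fixed threshold, cut at about 30% in these data, passing the limit was not always enough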
bovine MsrA act: activates bovine MsrA enzyme; 0.3% of 360,000 active; purified bovine MsrA, absorbance read-out; AID 602163; activation, % at 10.6 µM; in the data active means activation above about 7.5%;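 further: 0% = vehicle and 100% = reference activator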
beta cell repl: MIN6 beta-cell proliferation induction; MIN6 cells proliferation, ATPlite luminescence, 48 h; cells starved in 0.2% serum; 100% = growth in 10% serum; proliferation, % at 10 µM; 0.29% of 330,000 active;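 active means compounds whose signal lies at least 3.5 SD above the mean of all wells on their plate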;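 further: 0% = DMSO-treated cells in low-serum medium and 100% = 10% serum control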
DAGLB inhibitor: diacylglycerol lipase beta (human) inhibition | Q8NCG7 | HEK293T DAGLB membrane lysate, EnzChek fluorogenic substrate | inhibition, % at 5.17 µM | 0.059% of 340,000 active | AID 504411; in the data active means inhibition above about 34%;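 further: 0% = enzyme with vehicle and 100% = wells lacking enzyme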
MsrA inh confirm: confirmation of bovine MsrA inhibitors; purified bovine MsrA, absorbance read-out; shares compounds with MsrA inhibitor; inhibition, % at 15.5 µM; 41% of 2,300 active;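 further: coupled to thioredoxin reductase with NADPH and selenocystamine and DMSO as substrate; 0% = vehicle only and 100% = full effect of reference inhibitor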
Numbers without * were called inactive. Shown are actives, neighbours in structure and some others; about 1.8% of the full set was active somewhere. Unless noted, no stated cut-off is given here; in the data, active means inhibition above about 4.5%; inactive means the rest.

Screening Nc1ccc(C(=O)N/N=C2\CCCc3c2[nH]c2ccccc32)cc1 returned MsrA inhibitor 5.3*, MT1-MMP act inh 8.5, SKN-1 block -14.6, bovine MsrA act -5.8, beta cell repl 1.8, DAGLB inhibitor 4.2 and MsrA inh confirm 7.1*.
For CCn1c(C)nc2cc(C(=O)N/N=C/c3ccc(OC)c(O)c3)ccc21 the results were MsrA inhibitor 7.5*, MT1-MMP act inh 9.4, SKN-1 block 8.5, bovine MsrA act -5.6, beta cell repl -1.1, DAGLB inhibitor -0.8 and MsrA inh confirm 4.7*.
For COc1ccc(/C=N/N=C2/NC(=O)C(CC(=O)O)S2)cc1OCc1ccccc1Cl (stereo not drawn) the results were MsrA inhibitor 6.5*, MT1-MMP act inh -2.0, SKN-1 block 3.6, bovine MsrA act -9.5, beta cell repl -1.2, DAGLB inhibitor 2.3 and MsrA inh confirm 6.4*.
Screening CC[C@]12c3[nH]c4cc(-c5ccco5)ccc4c3CCN1C(=O)[C@@H](CC(=O)NCCCn1ccnc1)C[C@@H]2C(=O)N1CCN(C(=O)C2CC2)CC1 returned MsrA inhibitor 0.7, MT1-MMP act inh 2.0, SKN-1 block -4.5, bovine MsrA act -7.9 and DAGLB inhibitor 0.4.
For O=C(N/N=C/c1ccc(O)c([N+](=O)[O-])c1)c1ccncc1 the results were MsrA inhibitor 5.6*, MT1-MMP act inh 0.4, SKN-1 block -8.5, bovine MsrA act -5.3, beta cell repl -3.4, DAGLB inhibitor -4.1 and MsrA inh confirm 4.9*.
`CCCCNC(=O)CC1S/C(=N/N=C/c2ccc(OC)cc2)NC1=O` (stereo not drawn) gave MsrA inhibitor 0.6, MT1-MMP act inh -0.1, SKN-1 block -6.0, bovine MsrA act -1.2, beta cell repl -0.1 and DAGLB inhibitor 1.4.
CCOC(=O)c1cc(C(C)=O)c(=O)n(C)c1N was read as MsrA inhibitor 5.9*, MT1-MMP act inh -2.5, SKN-1 block -0.1, bovine MsrA act -5.2, beta cell repl 0.5, DAGLB inhibitor -0.8 and MsrA inh confirm 4.8*.
Screening CC1CC(C)CN(C(=O)c2cc3cc(Br)cc(Br)c3o2)C1 (stereo not drawn) returned MsrA inhibitor 5.4*, MT1-MMP act inh -1.1, SKN-1 block 28.6, bovine MsrA act -5.6, beta cell repl -5.7, DAGLB inhibitor -12.6 and MsrA inh confirm 3.2.
O=C(NCc1ccccc1)c1cccc(NC(=O)C2CC2)c1 was read as MsrA inhibitor 0.1, MT1-MMP act inh 1.1, SKN-1 block 3.7, bovine MsrA act -0.3 and DAGLB inhibitor -0.3.
O=C(N/N=C/c1cn(-c2ccccc2)nc1-c1ccc2c(c1)OCCO2)c1ccncc1 was read as MsrA inhibitor 5.0*, MT1-MMP act inh 3.0, SKN-1 block 1.3, bovine MsrA act -0.3, beta cell repl -2.1, DAGLB inhibitor -1.1 and MsrA inh confirm 1.1.
Cc1cccc(NC(=S)N2CCN(S(C)(=O)=O)CC2)c1 was read as MsrA inhibitor 0.1, MT1-MMP act inh 0.0, SKN-1 block 3.7, bovine MsrA act -1.9, beta cell repl 1.8 and DAGLB inhibitor 1.5.
Screening O=C(C(=O)c1ccc(O)c(O)c1)c1ccc(O)c(O)c1 returned MsrA inhibitor 7.6*, MT1-MMP act inh 0.6, SKN-1 block -5.2, bovine MsrA act 0.1, DAGLB inhibitor -0.4 and MsrA inh confirm 8.3*.
CC(/C=N/NC(=O)c1nnn(-c2nonc2N)c1CN(C)C)=C\c1ccco1 was read as MsrA inhibitor 6.2*, MT1-MMP act inh 7.0, SKN-1 block -1.3, bovine MsrA act -3.0, beta cell repl 0.3, DAGLB inhibitor -2.8 and MsrA inh confirm 7.3*.
`NC(=S)N/N=C/c1c[nH]c2ccccc12` gave MsrA inhibitor 6.5*, MT1-MMP act inh 2.1, SKN-1 block -11.6, bovine MsrA act -0.5, beta cell repl 2.5, DAGLB inhibitor 0.1 and MsrA inh confirm 3.0.
CCc1[nH]nc(C(=O)NC2CCCc3c2cnn3-c2cc(C)cc(C)c2)c1C (stereo not drawn) was read as MsrA inhibitor -0.7, MT1-MMP act inh 6.3, SKN-1 block 14.3, bovine MsrA act -1.6, beta cell repl 0.0 and DAGLB inhibitor 1.4.
